Consider 26 compounds from ChEMBL document CHEMBL2150854, “Macrocyclic Hedgehog Pathway Inhibitors: Optimization of Cellular Activity and Mode of Action Studies” (ACS Med Chem Lett, 2012).

Calls of active or inactive are those of the source. The calls are words filed in the database; no cut-off is given here.

The target in experiment [1] is Protein smoothened (Mus musculus) (UniProt P56726). The experiment can be described thus: Inhibition of Smo in mouse C3H10T1/2 cells assessed as inhibition of human Shh-induced cell differentiation after 48 hrs by alkaline phosphatase reporter assay relative to cyclopamine. It is filed as cell-based. To be noted: C3H 10T1/2. In short, it runs like this:
(§1)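 Murine mesenchymal C3H10T1/2 cells were induced to differentiate with Shh protein. Differentiation was read as alkaline phosphatase expression, quantified with fluorescent substrates. Uninduced cells served as baseline. IC50 was taken from dose–response curves.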
(Reporter assays use an easily measured gene product as a stand-in for the process of interest.)

Experiment [2] shares this target. The experiment can be described thus: Inhibition of Smo in mouse Ptch-deficient MEF cells assessed as inhibition of Shh-induced Gli1 transcriptional activity in presence of SAG. It is filed as cell-based.
For experiment [3] the target is unchanged. The experiment can be described thus: Competitive inhibition of Smo in mouse C3H10T1/2 cells assessed as inhibition of purmorphamine-induced Gli1 transcriptional activity at 309 to 25000 nM by qPCR analysis. Type of experiment: cell-based. Conditions: C3H 10T1/2. Background: Real-time PCR tracks product formation cycle by cycle.
Experiment [4] has as its target T1, Protein smoothened (Mus musculus, UniProt P56726). The experiment in a line: Inhibition of Smo in mouse Ptch-deficient MEF cells assessed as inhibition of Shh-induced Gli1 transcriptional activity. Type of experiment: cell-based.
Experiment [5] addresses Protein smoothened (Mus musculus) (UniProt P56726). The experiment can be described thus: Inhibition of Smo in mouse Ptch-deficient MEF cells assessed as inhibition of Shh-induced Gli-responsive betagalactosidase activity after 30 hrs by BetaGLo assay in presence of SAG. Type of experiment: cell-based. The gist of the method: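 Ptch-/- MEF β-gal reporter cells were given an inhibitor dose range together with 20 nM SAG. β-Gal activity was read, with untreated cells and 100 nM KAAD-cyclopamine-treated cells as reference levels.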

The target is the same in experiment [6]. The experiment can be described thus: Ratio of IC50 for Smo in mouse C3H10T1/2 cells assessed as inhibition of human Shh-induced Gli1 transcriptional activity in presence of SAG to IC50 for Smo in mouse C3H10T1/2 cells assessed as inhibition of human Shh-induced Gli1 transcriptional activity. It is filed as cell-based. To be noted: C3H 10T1/2.
Experiment [7] has as its target T1, Protein smoothened. The experiment can be described thus: Inhibition of Smo in mouse Ptch-deficient MEF cells assessed as inhibition of Shh-induced Gli-responsive betagalactosidase activity after 30 hrs by BetaGLo assay. Type of experiment: cell-based.
Experiment [8] has as its target Protein smoothened (Mus musculus) (UniProt P56726). The experiment can be described thus: Inhibition of Smo in mouse C3H10T1/2 cells assessed as inhibition of human Shh-induced Gli1 transcriptional activity after 48 hrs by RT-PCR analysis in presence of SAG. Type of experiment: cell-based. Conditions: C3H 10T1/2.
For experiment [9] the target is unchanged. Conditions: C3H 10T1/2, at 103 to 25000 nM.
The target is the same in experiment [10]. The experiment can be described thus: Inhibition of Smo in mouse C3H10T1/2 cells assessed as inhibition of human Shh-induced Gli1 transcriptional activity after 48 hrs by RT-PCR analysis relative to cyclopamine. It is filed as cell-based. To be noted: C3H 10T1/2.
The target is the same in experiment [11]. The experiment can be described thus: Competitive inhibition of Smo in mouse C3H10T1/2 cells assessed as inhibition of purmorphamine-induced Gli1 transcriptional activity at 103 to 25000 nM by qPCR analysis. Type of experiment: cell-based. To be noted: C3H 10T1/2.
In experiment [12] the target is T1, Protein smoothened. The experiment can be described thus: Inhibition of Smo in mouse C3H10T1/2 cells assessed as inhibition of human Shh-induced Gli1 transcriptional activity after 48 hrs by RT-PCR analysis. Type of experiment: cell-based, C3H 10T1/2. The gist of the method:
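Murine mesenchymal C3H10T1/2 cells were activated with Shh protein and exposed to inhibitor. Gli1 mRNA was quantified by real-time qPCR, normalised to Actb as internal control, and IC50 was taken from dose–response curves.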

The target in experiment [13] is Protein smoothened (Mus musculus) (UniProt P56726). To be noted: C3H 10T1/2, 55.5 to 4500 nM.
For experiment [14], the system named is C3H 10T1/2. The experiment in a line: Effect on purmorphamine-induced Gli1 transcription in mouse C3H10T1/2 cells at 55.5 to 4500 nM by qPCR analysis. It is filed as functional, cell-based.
Experiment [15] has as its target Sonic hedgehog protein (Homo sapiens) (UniProt Q15465). The experiment can be described thus: Inhibition of human Shh-induced mouse C3H10T1/2 cell differentiation after 48 hrs by alkaline phosphatase reporter assay relative to cyclopamine. Conditions: C3H 10T1/2. In short, it runs like this:
as §1

Experiment [16] deals with C3H 10T1/2. The experiment can be described thus: Effect on purmorphamine-induced Gli1 transcription in mouse C3H10T1/2 cells at 103 to 25000 nM by qPCR analysis. It is filed as functional, cell-based.
For experiment [17], the system named is C3H 10T1/2. The experiment can be described thus: Effect on SAG-induced Gli1 transcription in mouse C3H10T1/2 cells at 103 to 25000 nM by qPCR analysis. It is filed as functional, cell-based. The gist of the method: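 Double-titration (Schild-type) design in murine mesenchymal C3H10T1/2 cells. Gli1 expression is induced by a series of SAG concentrations, each combined with several inhibitor concentrations. Gli1 mRNA is quantified by real-time qPCR with Actb as internal control. SAG dose–response curves are compared across inhibitor levels for shifts and for the maximal induction.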

T1 sequence (P56726 whole entry): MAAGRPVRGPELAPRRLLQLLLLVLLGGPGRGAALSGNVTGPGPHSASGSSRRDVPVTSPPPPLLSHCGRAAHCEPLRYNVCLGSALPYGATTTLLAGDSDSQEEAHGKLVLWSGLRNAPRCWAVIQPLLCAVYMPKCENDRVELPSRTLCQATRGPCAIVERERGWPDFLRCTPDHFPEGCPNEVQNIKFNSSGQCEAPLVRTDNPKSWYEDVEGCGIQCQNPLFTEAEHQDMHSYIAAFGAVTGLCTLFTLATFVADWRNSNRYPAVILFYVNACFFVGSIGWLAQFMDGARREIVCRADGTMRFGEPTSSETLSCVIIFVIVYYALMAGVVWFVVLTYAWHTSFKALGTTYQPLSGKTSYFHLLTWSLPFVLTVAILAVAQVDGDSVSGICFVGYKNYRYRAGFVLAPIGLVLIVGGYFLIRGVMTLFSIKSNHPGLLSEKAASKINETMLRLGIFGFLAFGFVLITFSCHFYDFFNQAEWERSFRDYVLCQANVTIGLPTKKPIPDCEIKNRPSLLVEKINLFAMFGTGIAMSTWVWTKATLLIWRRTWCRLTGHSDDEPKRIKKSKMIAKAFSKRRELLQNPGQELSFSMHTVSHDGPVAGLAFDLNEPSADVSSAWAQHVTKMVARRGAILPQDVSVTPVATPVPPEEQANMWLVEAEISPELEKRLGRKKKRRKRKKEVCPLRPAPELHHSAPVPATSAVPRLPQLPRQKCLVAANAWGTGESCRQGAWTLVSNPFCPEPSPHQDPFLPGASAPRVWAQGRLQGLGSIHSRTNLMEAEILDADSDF
Chain of Protein smoothened (Mus musculus) (P56726 whole entry): as above
Chain of Sonic hedgehog protein (Homo sapiens) (Q15465 24-197 limits assumed): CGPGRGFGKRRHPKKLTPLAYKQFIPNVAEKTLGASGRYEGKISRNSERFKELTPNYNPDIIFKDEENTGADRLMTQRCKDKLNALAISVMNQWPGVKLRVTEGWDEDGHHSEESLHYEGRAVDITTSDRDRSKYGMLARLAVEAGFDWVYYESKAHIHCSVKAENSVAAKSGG

`O=C(C[C@@H]1C/C=C/CCC(=O)N[C@H](c2ccc(F)cc2)COC1=O)NCc1ccc(Cl)cc1`: the Imax in [1] came to 90%.
For the compound `O=C(C[C@@H]1C/C=C/CCC(=O)N[C@H](Cc2ccccc2)COC1=O)NCc1ccc(Cl)cc1`, the inhibition result in experiment [2], in experiment [5] and in [8] was “inactive” throughout. The inhibition entry in [3] and in experiment [9] was “Active” each time. Further, the half-maximal inhibitory concentration (IC50) (in general, the concentration needed to halve the response being measured) amounted to 8.8 µM on Protein smoothened [4] and 8.1 µM at Protein smoothened [7]. The Ratio IC50 in experiment [6] turned out to be 18. In addition, in experiment [1], the Imax amounted to 90%.
For the compound `CCCC[C@@H]1COC(=O)[C@H](CC(=O)NCc2ccc(Cl)cc2)C/C=C/CCC(=O)N1`, the Imax in experiment [1] was 53%.
Turning to `O=C(C[C@@H]1C/C=C/CCC(=O)N[C@H](c2ccc(Cl)cc2)COC1=O)NCc1ccc(Cl)cc1`, the inhibition entry in experiment [2], in experiment [5] and in [8] was “inactive” each time. The results for the concentration for half-maximal inhibition (IC50) at Protein smoothened [4], on Protein smoothened [7] and at Protein smoothened [12] were 3.5 µM, 2 µM and 0.4 µM, respectively. In addition, in experiment [6], the Ratio IC50 amounted to 32. The figures for the Imax in experiment [10] and in experiment [1] were 100% and 105%, respectively. In addition, the inhibition entry in experiment [11] and in [9] was “Active” throughout.
`CC1=C2C[C@H]3[C@@H](CC=C4C[C@@H](O)CC[C@@]43C)[C@@H]2CC[C@]12O[C@@H]1C[C@H](C)CN[C@H]1[C@H]2C`: the inhibition entry in experiment [2], in experiment [5] and in [8] was “inactive” in each case. In experiment [13], the inhibition result was “Active”. In addition, the outcome in the experiment with C3H 10T1/2 [14] was inactive.
`CC(C)N[C@H]1C/C=C/C[C@@H](CC(=O)NCc2ccc(Cl)cc2)C(=O)NC[C@@H](c2ccccc2)OC1=O`: the Imax in experiment [1] came to 41%.
Regarding `O=C(C[C@@H]1C/C=C/CCC(=O)N[C@H](c2ccc(Cl)cn2)COC1=O)NCc1ccc(Cl)cc1`, the Imax in experiment [10] was determined as 85%. The IC50 on Protein smoothened [12] was determined as 4.3 µM.
`O=C(CN1C/C=C/CCC(=O)N[C@H](c2ccccc2)COC1=O)NCc1ccc(Cl)cc1`: the Imax in experiment [1] is 47%.
The same measure, in the same setting: to `C[C@H]1C/C=C/C[C@@H](CC(=O)NCc2ccc(Cl)cc2)C(=O)OC[C@@H](c2ccccc2)NC1=O` belongs 78%; to `C[C@@H]1NC(=O)[C@H](CC(=O)NCc2ccc(Cl)cc2)C/C=C/CCC(=O)O[C@@H]1c1ccccc1`, 77%.
`O=C(C[C@@H]1C/C=C/CCC(=O)O[C@H](c2ccccc2)CNC1=O)NCc1ccc(Cl)cc1` yielded an Imax in [15] of 47%. The outcome in the experiment with C3H 10T1/2 [16] and in the experiment with C3H 10T1/2 [17] was inactive.
Take `CN1C[C@@H](c2ccccc2)OC(=O)CC/C=C/C[C@@H](Cc2ccc(Cl)cc2)C1=O`: the Imax in experiment [1] turned out to be 104%.
Take `O=C(C[C@@H]1C/C=C/CCC(=O)N[C@H](c2ccccc2)COC1=O)NCc1ccc(Cl)cc1`: the Imax in [1] amounted to 86%.
`CC(C)(C)OC(=O)C[C@@H]1C/C=C/CCC(=O)N[C@H](c2ccccc2)COC1=O`: the Imax in experiment [1] is 60%.
Turning to `C[C@H]1NC(=O)[C@H](CC(=O)NCc2ccc(Cl)cc2)C/C=C/CCC(=O)O[C@@H]1c1ccccc1`, the Imax in experiment [1] amounted to 69%.
As to `C[C@H]1[C@@H](c2ccccc2)OC(=O)CC/C=C/C[C@@H](CC(=O)NCc2ccc(Cl)cc2)C(=O)N1C`, the Imax in experiment [1] stood at 78%.
Take `C[C@H]1[C@@H](c2ccccc2)OC(=O)CCCCC[C@@H](CC(=O)NCc2ccc(Cl)cc2)C(=O)N1C`: in [1], the Imax worked out at 59%.
Consider `O=C(C[C@@H]1C/C=C/CCC(=O)O[C@H](c2ccccc2)CNC1=O)NCCCC(F)(F)F`, for which the Imax in experiment [1] worked out at 28%.
Same read-out and setting: to `C[C@H]1C/C=C\C[C@@H](CC(=O)NCc2ccc(Cl)cc2)C(=O)OC[C@@H](c2ccccc2)NC1=O` belongs 97%.
In the case of `CC(C)[C@@H]1COC(=O)[C@H](CC(=O)NCc2ccc(Cl)cc2)C/C=C/CCC(=O)N1`, in experiment [1], the Imax was determined as 54%.
For `O=C(C[C@@H]1C/C=C/CCC(=O)OC[C@@H]2CCCN2C1=O)NCc1ccc(Cl)cc1`, the Imax in [1] worked out at 77%.
Still for that read-out and setting: to `O=C(C[C@@H]1C/C=C/C[C@H](Cc2ccccc2)C(=O)N[C@H](c2ccccc2)COC1=O)NCc1ccc(Cl)cc1` belongs 106%.
`O=C(C[C@@H]1C/C=C/CCC(=O)O[C@H](c2ccccc2)CNC1=O)NCc1cccc(Cl)c1`: the Imax in experiment [1] came out at 50%.
`O=C(C[C@@H]1C/C=C/CCC(=O)N[C@H](C2CCCCC2)COC1=O)NCc1ccc(Cl)cc1`: the Imax in experiment [1] turned out to be 75%.
Still for that read-out and setting: to `O=C(C[C@@H]1C/C=C/CCC(=O)N[C@@H](c2ccccc2)COC1=O)NCc1ccc(Cl)cc1` belongs 95%.
In the case of `O=C(C[C@@H]1C/C=C/CCC(=O)N[C@@H]2c3ccccc3C[C@@H]2OC1=O)NCc1ccc(Cl)cc1`, in experiment [1], the Imax turned out to be 40%.
